Data on 20 compounds can be found in ChEMBL document CHEMBL1156186, “Anti-AIDS agents 81. Design, synthesis, and structure-activity relationship study of betulinic acid and moronic acid derivatives as potent HIV maturation inhibitors” (J Med Chem, 2010).

SMILES strings stand for the structures. The source made the active and inactive calls. The calls are words filed in the database; no cut-off is given here. Some results are limits rather than exact numbers.

In data set [1] the test system is Human immunodeficiency virus 1. The data set is described as follows: Antiviral activity against HIV1 3B infected in human MT2 cells assessed as inhibition of viral replication at 0.8 to 100 ug/mL treated 1 day after infection measured on after 4 days postinfection by p24 antigen ELISA. In kind it is functional, organism-based. In short, it runs like this: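 MT-2 cells at 3×10⁵ cells/mL were infected with HIV-1 IIIB (125 TCID₅₀) in the presence of serially diluted sample, and fresh medium was added on day 1 post-infection. Supernatants were harvested on day 4 for p24 antigen ELISA. EC₅₀ is the concentration giving 50% suppression of replication. Values are the average of at least two separate experiments.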

The test system of the next data set is MT2. Nature of the data set: Cytotoxicity against human MT2 cells by XTT assay. In kind it is cell-based. The procedure, abridged:
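Toxicity was read by XTT on mock-infected MT-2 cells (3×10⁵ cells/mL), run as a duplicate set of the infection plates without virus, with medium added on day 1 and the assay ended on day 4. IC₅₀ is the concentration toxic to 50% of cells. Values are the average of at least two experiments.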
Background: Tetrazolium dyes change colour on reduction, which living cells bring about.

Data set [2] has as its system Human immunodeficiency virus 1. Nature of the data set: Antiviral activity against HIV1 3B infected in human MT2 cells assessed as inhibition of viral replication treated 1 day after infection measured on after 4 days postinfection by p24 antigen ELISA. In kind it is functional, organism-based. The settings on record: Human immunodeficiency virus 1, 3B. A general note: ELISA stands for enzyme-linked immunosorbent assay.

Data set [3] is described as follows: Therapeutic index, IC50 for human MT2 cells to EC50 for HIV1 3B. The settings on record: read-out: Ratio IC50/EC50. In kind it is cell-based. The procedure, abridged:
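TI is calculated as IC₅₀ (XTT, mock-infected MT-2) divided by EC₅₀ (p24 ELISA, HIV-1 IIIB-infected MT-2), both taken on day 4 post-infection from parallel plates. Values are the average of at least two experiments.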

Data set [4] concerns Human immunodeficiency virus 1. Nature of the data set: Antiviral activity against wild type HIV1 NL4-3 infected in human HeLa cells assessed as inhibition of virion-associated p25 to p24 conversion at 1 ug/mL after 2 days by Western blotting. In kind it is functional, organism-based. In short, it runs like this: (§1)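 HeLa cells were transfected with pNL4-3 proviral DNA and cultured with or without compound. Two days post-transfection, cells were metabolically labelled for 2 h with ³⁵S-Met/Cys. Cell lysates were prepared and virions were pelleted by ultracentrifugation. Both fractions were immunoprecipitated with HIV-Ig, and the p25 and p24 bands were examined by Western blotting.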

The subject of data set [5] is Human immunodeficiency virus 1. Nature of the data set: Antiviral activity against wild type HIV1 NL4-3 infected in human HeLa cells assessed as inhibition of cell line-associated p25 to p24 conversion at 1 ug/mL after 2 days by Western blotting. In kind it is functional, organism-based. In short, it runs like this: as §1
For orientation: In western blotting, separated proteins are transferred to a membrane and probed.

Data set [6] has as its system Human immunodeficiency virus 1. The data set is described as follows: Antiviral activity against HIV1 expressing CA-SP1 A1V mutant infected in human HeLa cells assessed as inhibition of virion-associated p25 to p24 conversion at 1 ug/mL after 2 days by Western blotting. In kind it is functional, organism-based. The procedure, abridged:
(§2)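 HeLa cells transfected with pNL4-3 bearing the A1V or L231M mutation and cultured with or without test compound. Two days post-transfection, cells labeled 2 h with ³⁵S-Met/Cys. Cell lysates prepared; virions pelleted by ultracentrifugation. Cell and viral lysates immunoprecipitated with HIV-Ig, then Western blotted for p25 and p24.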

The subject of data set [7] is Human immunodeficiency virus 1. Nature of the data set: Antiviral activity against HIV1 expressing CA-SP1 A1V mutant infected in human HeLa cells assessed as inhibition of cell line-associated p25 to p24 conversion at 1 ug/mL after 2 days by Western blotting. In kind it is functional, organism-based. In short, it runs like this:
as §2

Data set [8] has as its system Human immunodeficiency virus 1. The data set is described as follows: Antiviral activity against HIV1 expressing […] L231M mutant infected in human HeLa cells assessed as inhibition of virion-associated p25 to p24 conversion at 1 ug/mL after 2 days by Western blotting. In kind it is functional, organism-based. In short, it runs like this:
as §2

The subject of data set [9] is Human immunodeficiency virus 1. Nature of the data set: Antiviral activity against HIV1 expressing […] L231M mutant infected in human HeLa cells assessed as inhibition of cell line-associated p25 to p24 conversion at 1 ug/mL after 2 days by Western blotting. In kind it is functional, organism-based. In short, it runs like this: as §2
In data set [10] the test system is Human immunodeficiency virus 1. The data set is described as follows: Antiviral activity against HIV1 NL4-3 infected in human MT4 cells assessed as inhibition of viral replication treated 1 day after infection measured on after 4 days postinfection by p24 antigen ELISA. In kind it is functional, organism-based. The procedure, abridged:
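MT-4 cells were infected with HIV-1 NL4-3 variants at an MOI of 0.01 in 96-well format with test sample. Culture supernatants were collected on day 4 post-infection for p24 antigen capture ELISA.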

On to `CCCCC(=O)O[C@H]1CC[C@]2(C)[C@H]3CC[C@@H]4C5=CC(C)(C)CC[C@]5(C(=O)O)CC[C@@]4(C)[C@]3(C)CC[C@H]2C1(C)C`, for which, in data set [1], the inhibition entry is “inactive”. For the same compound, the IC50 in the data set with MT2 is above 10 µM.

Consider `C=C(C)[C@@H]1CC[C@]2(C(=O)O)CC[C@]3(C)[C@H](CC[C@@H]4[C@@]5(C)CC[C@H](OC(=O)C[C@@H](C)C(=O)O)C(C)(C)[C@@H]5CC[C@]43C)[C@@H]12`, for which, in data set [2], the 50% effective concentration (EC50) was found to be 0.12 µM. The compound further displayed an IC50 with MT2 of 43.8 µM. The selectivity ratio in data set [3] was 365.

With `CC1(C)C=C2[C@H]3CC[C@@H]4[C@@]5(C)CC[C@H](OC(=O)C6CCCC6)C(C)(C)[C@@H]5CC[C@@]4(C)[C@]3(C)CC[C@@]2(C(=O)O)CC1`, in data set [1], the inhibition entry was “inactive”. Further, in the data set with MT2, the IC50 was above 10 µM.

With `C=C(C)[C@@H]1CC[C@]2(C(=O)O)CC[C@]3(C)[C@H](CC[C@@H]4[C@@]5(C)CC[C@H](OC(=O)C[C@H](C)C(=O)O)C(C)(C)[C@@H]5CC[C@]43C)[C@@H]12`, the EC50 in data set [2] amounted to 0.0087 µM. For the same compound, the selectivity ratio in data set [3] is 3770. Also, the result in data set [4], in [5], in [6], in data set [7], in data set [8] and in data set [9] was Active.

Take `C=C(C)[C@@H]1CC[C@]2(C(=O)O)CC[C@]3(C)[C@H](CC[C@@H]4[C@@]5(C)CC[C@H](OC(=O)CC(C)(CC)C(=O)O)C(C)(C)[C@@H]5CC[C@]43C)[C@@H]12` (some centres not stated): the EC50 in [2] worked out at 0.0006 µM. This compound also had an IC50 with MT2 of 36.4 µM. Besides, in data set [3], the selectivity ratio is 60700.

As for `C=C(C)[C@@H]1CC[C@]2(C(=O)O)CC[C@]3(C)[C@H](CC[C@@H]4[C@@]5(C)CC[C@H](OC(=O)C6C7C=CC(C7)C6C(=O)O)C(C)(C)[C@@H]5CC[C@]43C)[C@@H]12` (some centres not stated), in data set [1], the inhibition result was “inactive”. In the data set on MT2, this compound came in with an IC50 of 40.3 µM.

As for `CCCC(=O)O[C@H]1CC[C@]2(C)[C@H]3CC[C@@H]4C5=CC(C)(C)CC[C@]5(C(=O)O)CC[C@@]4(C)[C@]3(C)CC[C@H]2C1(C)C`, the inhibition entry in [1] was “inactive”. Moreover, the IC50 with MT2 was above 10 µM.

Turning to `CC(C)CC(=O)O[C@H]1CC[C@]2(C)[C@H]3CC[C@@H]4C5=CC(C)(C)CC[C@]5(C(=O)O)CC[C@@]4(C)[C@]3(C)CC[C@H]2C1(C)C`, the inhibition entry in [1] was “inactive”. Further, the IC50 in the data set on MT2 was above 10 µM.

Regarding `C=C(C)[C@@H]1CC[C@]2(C(=O)O)CC[C@]3(C)[C@H](CC[C@@H]4[C@@]5(C)CC[C@H](OC(=O)CCC(C)(C)C(=O)O)C(C)(C)[C@@H]5CC[C@]43C)[C@@H]12`, the EC50 in data set [2] came to 0.048 µM. The compound also had an IC50 in the data set on MT2 of 41.8 µM. In [3], the selectivity ratio was 870.

In the case of `CC(C)C(=O)O[C@H]1CC[C@]2(C)[C@H]3CC[C@@H]4C5=CC(C)(C)CC[C@]5(C(=O)O)CC[C@@]4(C)[C@]3(C)CC[C@H]2C1(C)C`, the inhibition result in data set [1] was “inactive”. Moreover, the IC50 with MT2 is above 10 µM.

In the case of `C=C(C)[C@@H]1CC[C@]2(C(=O)O)CC[C@]3(C)[C@H](CC[C@@H]4[C@@]5(C)CC[C@H](OC(=O)C6CC=CCC6C(=O)O)C(C)(C)[C@@H]5CC[C@]43C)[C@@H]12` (some centres not stated), in data set [1], the inhibition result is “inactive”. The IC50 in the data set on MT2 was found to be 41.1 µM.

Regarding `CC1(C)C=C2[C@H]3CC[C@@H]4[C@@]5(C)CC[C@H](OC(=O)C(C)(C)C)C(C)(C)[C@@H]5CC[C@@]4(C)[C@]3(C)CC[C@@]2(C(=O)O)CC1`, in [1], the inhibition result is “inactive”. The IC50 in the data set with MT2 was above 10 µM.

As to `CCC(=O)O[C@H]1CC[C@]2(C)[C@H]3CC[C@@H]4C5=CC(C)(C)CC[C@]5(C(=O)O)CC[C@@]4(C)[C@]3(C)CC[C@H]2C1(C)C`, in data set [1], the inhibition entry was “inactive”. In the data set on MT2, this compound came in with an IC50 above 10 µM.

As to `C=C(C)[C@@H]1CC[C@]2(C(=O)O)CC[C@]3(C)[C@H](CC[C@@H]4[C@@]5(C)CC[C@H](OC(=O)[C@@H]6CCCC[C@H]6C(=O)O)C(C)(C)[C@@H]5CC[C@]43C)[C@@H]12`, in data set [2], the EC50 is 17.3 µM. In the data set on MT2, this compound yielded an IC50 of 40.9 µM. For the same compound, the selectivity ratio in data set [3] is 2.4.

As to `C=C(C)[C@@H]1CC[C@]2(C(=O)O)CC[C@]3(C)[C@H](CC[C@@H]4[C@@]5(C)CC[C@H](OC(=O)C[C@@](C)(CC)C(=O)O)C(C)(C)[C@@H]5CC[C@]43C)[C@@H]12`, the inhibition entry in data set [10] is “inactive”.

For `CC1(C)C=C2[C@H]3CC[C@@H]4[C@@]5(C)CC[C@H](OC(=O)C6CCC6)C(C)(C)[C@@H]5CC[C@@]4(C)[C@]3(C)CC[C@@]2(C(=O)O)CC1`, the inhibition entry in data set [1] is “inactive”. The compound further showed an IC50 with MT2 above 10 µM.

For `C=C(C)[C@@H]1CC[C@]2(C(=O)O)CC[C@]3(C)[C@H](CC[C@@H]4[C@@]5(C)CC[C@H](OC(=O)/C=C(/C)C(=O)O)C(C)(C)[C@@H]5CC[C@]43C)[C@@H]12`, in data set [2], the EC50 turned out to be 0.18 µM. Also, the IC50 in the data set with MT2 is 42.5 µM. Moreover, in data set [3], the selectivity ratio is 236.

`C=C(C)[C@@H]1CC[C@]2(C(=O)O)CC[C@]3(C)[C@H](CC[C@@H]4[C@@]5(C)CC[C@H](OC(=O)CC(C)(C)C(=O)O)C(C)(C)[C@@H]5CC[C@]43C)[C@@H]12` [BEVIRIMAT]: in data set [2], the EC50 stood at 0.0013 µM. The IC50 in the data set with MT2 turned out to be 42.8 µM. Moreover, the selectivity ratio in data set [3] was 32900.

For `CCC(C)C(=O)O[C@H]1CC[C@]2(C)[C@H]3CC[C@@H]4C5=CC(C)(C)CC[C@]5(C(=O)O)CC[C@@]4(C)[C@]3(C)CC[C@H]2C1(C)C` (some centres not stated), the inhibition entry in data set [1] was “inactive”. In addition, the IC50 in the data set on MT2 is above 10 µM.

For `C=C(C)[C@@H]1CC[C@]2(C(=O)O)CC[C@]3(C)[C@H](CC[C@@H]4[C@@]5(C)CC[C@H](OC(=O)[C@@H]6CCC[C@H]6C(=O)O)C(C)(C)[C@@H]5CC[C@]43C)[C@@H]12`, the EC50 in [2] is 2.2 µM. Further, in the data set with MT2, the midpoint of inhibition, the IC50, lay at 41.9 µM. Further, the selectivity ratio in data set [3] came to 19.

The term IC50 denotes the concentration that gives 50% inhibition. Read a high IC50 as weaker potency in that assay. By EC50 is commonly meant the concentration needed to bring the measured effect to its halfway point.
